Assay results: ChEMBL document CHEMBL4428066, “Small Molecule Reversible Inhibitors of Bruton's Tyrosine Kinase (BTK): Structure-Activity Relationships Leading to the Identification of 7-(2-Hydroxypropan-2-yl)-4-[2-methyl-3-(4-oxo-3,4-dihydroquinazolin-3-yl)phenyl]-9H-carbazole-1-carboxamide (BMS-935177)” (J Med Chem, 2016)
Values after ≈ are worked out from the molar mass of the structure shown. Active and inactive are the calls of the source. No cut-off for these calls is given here.

What was measured:
[1] = Cmax in cynomolgus monkey plasma at 2 mg/kg, administered through oral gavage after 0.25 to 48 hrs by LC/MS/MS analysis; assay type: ADME, organism-based, Macaca fascicularis; set-up: dose 2 mg/kg, route oral
[2] = biological target: BDNF/NT-3 growth factors receptor (Homo sapiens, UniProt Q16620); assay: Inhibition of partial length human TRKB expressed in mammalian system
[3] = Passive permeability from apical to basolateral side in human Caco2 cells; assay type: ADME, cell-based; conditions: Caco-2, read-out: permeability
[4] = Oral bioavailability in cynomolgus monkey at 2 mg/kg after 0.25 to 48 hrs by LC/MS/MS analysis; assay type: ADME, organism-based, Macaca fascicularis; conditions: in vivo
[5] = Half life in mouse plasma at 2 mg/kg, iv through bolus administration after 0.05 to 24 hrs by LC/MS/MS analysis; assay type: ADME, organism-based
[6] = tested on: Mus musculus; assay: Antiarthritic activity in DBA/1 mouse model of collagen-induced arthritis inflammation assessed as protection against woven porous bones dosed daily and orally beginning on day of primary immunization by microcomputed tomography imaging analysis; assay type: functional, organism-based
[7] = Plasma clearance in Beagle dog at 2 mg/kg, iv through bolus administration after 0.167 to 48 hrs by LC/MS/MS analysis; assay type: ADME, organism-based, Canis lupus familiaris
[8] = tested on: Mus musculus; assay: Time required for plasma concentration to reach above in vitro BCR/IgM/IgG-stimulated CD69 expression mouse whole blood IC50 in DBA/1 mouse CIA model at 20 mg/kg administered daily through oral gavage starting on day of primary immunization; assay type: ADME, organism-based; conditions: in vivo
[9] = Solubility of the compound in fed state simulated intestinal fluid; assay type: physicochemical
[10] = Volume of distribution in steady state in mouse at 2 mg/kg, iv through bolus administration after 0.05 to 24 hrs by LC/MS/MS analysis; assay type: ADME, organism-based; conditions: in vivo, read-out: Vdss
[11] = Oral bioavailability in Beagle dog at 2 mg/kg after 0.25 to 48 hrs by LC/MS/MS analysis; assay type: ADME, organism-based, Canis lupus familiaris; conditions: in vivo
[12] = AUC (0 to 24 hrs) in Balb/C mouse at 10 mg/kg, po; assay type: ADME, organism-based; set-up: time < 24 hr, dose 10 mg/kg, route oral; conditions: in vivo
How it was run: (§1)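 Male Balb/C mice dosed orally once at 10 mg/kg in PEG300/TPGS/ethanol (90/5/5 v/v/v).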

[13] = biological target: Cytochrome P450 3A4 (Homo sapiens, UniProt P08684); assay: Inhibition of human liver microsomes CYP3A4 after 30 mins in presence of NADPH; assay type: ADME
[14] = tested on: Mus musculus; assay: Decrease in anti-KLH IgM titers in chronic Balb/C mouse KLH antibody response model at 5 to 45 mg/kg, po qd administered through oral gavage after 14 days by ELISA; assay type: functional, organism-based
How it was run: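 Chronic KLH challenge model in mice with compound given by mouth. Anti-KLH IgM appears in the first week after challenge. Switching to IgG anti-KLH is evident by day 14.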

[15] = Aqueous solubility of the compound; assay type: physicochemical; conditions: aqueous medium
[16] = Half life in cynomolgus monkey plasma at 2 mg/kg, iv through bolus administration after 0.167 to 48 hrs by LC/MS/MS analysis; assay type: ADME, organism-based, Macaca fascicularis
[17] = biological target: Tyrosine-protein kinase ITK/TSK (Homo sapiens, UniProt Q08881); assay: Inhibition of partial length human ITK expressed in bacterial system
[18] = Oral bioavailability in Sprague-Dawley rat at 5 mg/kg by LC/MS/MS analysis; assay type: ADME, organism-based; conditions: in vivo
[19] = tested on: Mus musculus; assay: Time required for plasma concentration to reach above in vitro BCR/IgM/IgG-stimulated CD69 expression mouse whole blood IC50 in DBA/1 mouse CIA model at 10 mg/kg administered daily through oral gavage starting on day of primary immunization; assay type: ADME, organism-based; conditions: in vivo
[20] = tested on: Mus musculus; assay: Antiarthritic activity in Balb/C mouse model of anti-collagen antibody-induced arthritis assessed as reduction in paw clinical scores at dosed orally daily for 3 days followed by LPS challenge; assay type: functional, organism-based
[21] = Volume of distribution in steady state in cynomolgus monkey at 2 mg/kg, iv through bolus administration after 0.167 to 48 hrs by LC/MS/MS analysis; assay type: ADME, organism-based, Macaca fascicularis; conditions: in vivo, read-out: Vdss
[22] = Protein binding in mouse serum; assay type: ADME, cell-free; conditions: read-out: PB
[23] = Passive permeability from basolateral to apical side in human Caco2 cells; assay type: ADME, cell-based; conditions: Caco-2, read-out: permeability
[24] = AUC in mouse plasma at 5 mg/kg, administered through oral gavage after 0.25 to 24 hrs by LC/MS/MS analysis; assay type: ADME, organism-based; set-up: time 0.25-24 hr, dose 5 mg/kg, route oral
[25] = tested on: Mus musculus; assay: Antiarthritic activity in DBA/1 mouse model of collagen-induced arthritis inflammation assessed as protection against pitting dosed daily and orally beginning on day of primary immunization by microcomputed tomography imaging analysis; assay type: functional, organism-based
[26] = tested on: Mus musculus; assay: Antiarthritic activity in DBA/1 mouse model of collagen-induced arthritis inflammation assessed reduction in disease severity at 10 mg/kg, po dosing daily starting on day of primary immunization; assay type: functional; set-up: scale not given: the % may be the effect or the level left
[27] = tested on: Mus musculus; assay: Antiarthritic activity in Balb/C mouse model of anti-collagen antibody-induced arthritis assessed as reduction in paw clinical scores at 30 mg/kg, po dosed daily for 3 days followed by LPS challenge; assay type: functional, organism-based
[28] = Half life in Beagle dog plasma at 2 mg/kg, iv through bolus administration after 0.167 to 48 hrs by LC/MS/MS analysis; assay type: ADME, organism-based, Canis lupus familiaris
[29] = tested on: Mus musculus; assay: Antiarthritic activity in DBA/1 mouse model of collagen-induced arthritis inflammation assessed reduction in incidence of clinically evident disease dosed daily and orally beginning on day of primary immunization; assay type: functional, organism-based
[30] = Half life in Sprague-Dawley rat plasma at 2 mg/kg, iv through bolus administration by LC/MS/MS analysis; assay type: ADME, organism-based
[31] = Tmax in mouse plasma at 5 mg/kg, administered through oral gavage after 0.25 to 24 hrs by LC/MS/MS analysis; assay type: ADME, organism-based
[32] = tested on: Mus musculus; assay: Antiarthritic activity in DBA/1 mouse model of collagen-induced arthritis inflammation assessed as presence of smooth bone surface at 20 mg/kg, po dosed daily beginning on day of primary immunization by microcomputed tomography imaging analysis; assay type: functional, organism-based
[33] = biological target: Tyrosine-protein kinase Lck (Homo sapiens, UniProt P06239); assay: Inhibition of partial length human LCK expressed in bacterial system
[34] = Plasma clearance in Sprague-Dawley rat at 2 mg/kg, iv through bolus administration by LC/MS/MS analysis; assay type: ADME, organism-based
[35] = Cmax in Beagle dog plasma at 2 mg/kg, administered through oral gavage after 0.25 to 48 hrs by LC/MS/MS analysis; assay type: ADME, organism-based, Canis lupus familiaris; set-up: dose 2 mg/kg, route oral
[36] = Volume of distribution in steady state in Sprague-Dawley rat at 2 mg/kg, iv through bolus administration by LC/MS/MS analysis; assay type: ADME, organism-based; conditions: in vivo, read-out: Vdss
[37] = Cmax in Balb/C mouse at 10 mg/kg, po; assay type: ADME, organism-based; set-up: dose 10 mg/kg, route oral; conditions: in vivo; how it was run: as §1
[38] = biological target: Cytochrome P450 2B6 (Homo sapiens, UniProt P20813); assay: Inhibition of human liver microsomes CYP2B6 after 30 mins in presence of NADPH; assay type: ADME
[39] = biological target: Cytoplasmic tyrosine-protein kinase BMX (Homo sapiens, UniProt P51813); assay: Inhibition of full length human BMX expressed in bacterial system
Chain of Cytoplasmic tyrosine-protein kinase BMX (P51813 whole entry): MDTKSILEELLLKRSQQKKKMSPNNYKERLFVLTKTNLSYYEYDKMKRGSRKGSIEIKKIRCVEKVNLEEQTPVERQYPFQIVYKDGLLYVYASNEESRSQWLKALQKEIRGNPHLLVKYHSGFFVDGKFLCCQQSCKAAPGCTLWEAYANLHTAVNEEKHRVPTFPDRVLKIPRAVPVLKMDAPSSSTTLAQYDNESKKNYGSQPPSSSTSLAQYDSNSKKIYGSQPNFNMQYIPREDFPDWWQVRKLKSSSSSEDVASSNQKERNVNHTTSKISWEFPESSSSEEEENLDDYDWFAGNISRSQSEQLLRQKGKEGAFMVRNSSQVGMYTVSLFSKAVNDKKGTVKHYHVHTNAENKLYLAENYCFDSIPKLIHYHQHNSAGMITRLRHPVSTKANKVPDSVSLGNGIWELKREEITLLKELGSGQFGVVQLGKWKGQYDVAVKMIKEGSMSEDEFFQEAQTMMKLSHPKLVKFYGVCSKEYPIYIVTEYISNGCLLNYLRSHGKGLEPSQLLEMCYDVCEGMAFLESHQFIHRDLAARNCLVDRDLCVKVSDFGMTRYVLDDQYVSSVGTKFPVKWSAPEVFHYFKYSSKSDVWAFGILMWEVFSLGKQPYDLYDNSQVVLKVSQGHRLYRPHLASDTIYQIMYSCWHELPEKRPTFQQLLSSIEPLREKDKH

Chain of Tyrosine-protein kinase Lck (P06239 whole entry): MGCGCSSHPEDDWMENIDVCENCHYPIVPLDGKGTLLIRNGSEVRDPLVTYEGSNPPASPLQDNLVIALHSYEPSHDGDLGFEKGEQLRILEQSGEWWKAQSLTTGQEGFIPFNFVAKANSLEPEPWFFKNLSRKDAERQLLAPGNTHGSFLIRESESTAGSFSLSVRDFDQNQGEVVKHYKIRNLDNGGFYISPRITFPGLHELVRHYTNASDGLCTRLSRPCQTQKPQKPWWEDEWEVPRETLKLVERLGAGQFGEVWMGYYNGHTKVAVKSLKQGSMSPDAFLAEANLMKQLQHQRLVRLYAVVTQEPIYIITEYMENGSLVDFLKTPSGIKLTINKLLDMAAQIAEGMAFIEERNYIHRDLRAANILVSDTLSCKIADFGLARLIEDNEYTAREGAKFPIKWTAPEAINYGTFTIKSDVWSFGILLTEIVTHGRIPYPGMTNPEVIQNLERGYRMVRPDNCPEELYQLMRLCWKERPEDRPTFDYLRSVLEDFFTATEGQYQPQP
Chain of Cytochrome P450 2B6 (P20813 whole entry): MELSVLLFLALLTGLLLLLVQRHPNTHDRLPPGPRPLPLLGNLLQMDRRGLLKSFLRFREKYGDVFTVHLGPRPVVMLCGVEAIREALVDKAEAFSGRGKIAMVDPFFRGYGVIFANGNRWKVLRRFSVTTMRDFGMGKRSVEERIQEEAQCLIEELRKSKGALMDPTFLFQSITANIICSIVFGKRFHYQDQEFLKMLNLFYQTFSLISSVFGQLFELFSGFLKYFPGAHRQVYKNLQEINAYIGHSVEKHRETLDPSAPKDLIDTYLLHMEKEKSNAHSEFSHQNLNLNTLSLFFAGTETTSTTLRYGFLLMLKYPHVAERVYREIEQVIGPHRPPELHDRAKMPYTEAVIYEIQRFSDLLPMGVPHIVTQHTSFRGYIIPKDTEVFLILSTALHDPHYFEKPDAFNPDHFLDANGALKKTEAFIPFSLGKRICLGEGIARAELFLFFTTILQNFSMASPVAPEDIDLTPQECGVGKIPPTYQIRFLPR
Chain of Tyrosine-protein kinase ITK/TSK (Q08881 whole entry): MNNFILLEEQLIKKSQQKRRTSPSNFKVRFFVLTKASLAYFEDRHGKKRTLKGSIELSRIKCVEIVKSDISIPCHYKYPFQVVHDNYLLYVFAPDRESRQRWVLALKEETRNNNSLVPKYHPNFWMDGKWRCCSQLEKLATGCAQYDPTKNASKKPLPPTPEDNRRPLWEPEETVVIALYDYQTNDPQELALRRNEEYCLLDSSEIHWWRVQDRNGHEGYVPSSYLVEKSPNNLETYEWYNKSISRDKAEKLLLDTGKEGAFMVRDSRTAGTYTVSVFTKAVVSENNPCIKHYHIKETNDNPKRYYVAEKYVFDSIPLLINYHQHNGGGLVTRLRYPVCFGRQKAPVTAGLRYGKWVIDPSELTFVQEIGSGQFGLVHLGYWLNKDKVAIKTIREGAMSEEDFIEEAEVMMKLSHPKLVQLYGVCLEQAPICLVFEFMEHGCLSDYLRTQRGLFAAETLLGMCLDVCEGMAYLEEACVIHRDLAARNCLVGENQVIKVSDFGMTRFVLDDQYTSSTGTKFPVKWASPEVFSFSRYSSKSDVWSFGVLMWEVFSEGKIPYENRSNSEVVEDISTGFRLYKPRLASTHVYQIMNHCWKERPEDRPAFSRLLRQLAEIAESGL
Chain of BDNF/NT-3 growth factors receptor (Q16620 whole entry): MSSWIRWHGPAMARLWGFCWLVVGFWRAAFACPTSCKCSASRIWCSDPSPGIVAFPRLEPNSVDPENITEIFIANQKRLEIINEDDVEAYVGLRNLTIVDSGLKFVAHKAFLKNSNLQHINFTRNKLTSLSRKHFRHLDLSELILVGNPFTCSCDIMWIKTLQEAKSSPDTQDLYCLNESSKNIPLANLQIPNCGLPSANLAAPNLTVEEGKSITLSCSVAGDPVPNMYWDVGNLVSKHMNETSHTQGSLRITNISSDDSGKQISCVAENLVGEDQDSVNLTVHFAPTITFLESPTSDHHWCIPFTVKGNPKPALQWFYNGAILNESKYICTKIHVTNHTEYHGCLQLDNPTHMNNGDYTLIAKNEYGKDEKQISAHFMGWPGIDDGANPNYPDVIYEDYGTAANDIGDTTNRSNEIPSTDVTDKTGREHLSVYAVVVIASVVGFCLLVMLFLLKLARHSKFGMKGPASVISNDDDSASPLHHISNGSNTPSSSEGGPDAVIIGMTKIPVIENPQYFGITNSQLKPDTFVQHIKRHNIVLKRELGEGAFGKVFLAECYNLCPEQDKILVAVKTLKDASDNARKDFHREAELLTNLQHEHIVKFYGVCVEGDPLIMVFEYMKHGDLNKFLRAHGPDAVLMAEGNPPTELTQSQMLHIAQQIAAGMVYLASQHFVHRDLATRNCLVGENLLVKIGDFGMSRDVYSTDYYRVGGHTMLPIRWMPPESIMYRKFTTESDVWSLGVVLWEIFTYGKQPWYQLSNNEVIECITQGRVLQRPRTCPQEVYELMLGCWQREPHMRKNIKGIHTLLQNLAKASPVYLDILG
Chain of Cytochrome P450 3A4 (P08684 whole entry): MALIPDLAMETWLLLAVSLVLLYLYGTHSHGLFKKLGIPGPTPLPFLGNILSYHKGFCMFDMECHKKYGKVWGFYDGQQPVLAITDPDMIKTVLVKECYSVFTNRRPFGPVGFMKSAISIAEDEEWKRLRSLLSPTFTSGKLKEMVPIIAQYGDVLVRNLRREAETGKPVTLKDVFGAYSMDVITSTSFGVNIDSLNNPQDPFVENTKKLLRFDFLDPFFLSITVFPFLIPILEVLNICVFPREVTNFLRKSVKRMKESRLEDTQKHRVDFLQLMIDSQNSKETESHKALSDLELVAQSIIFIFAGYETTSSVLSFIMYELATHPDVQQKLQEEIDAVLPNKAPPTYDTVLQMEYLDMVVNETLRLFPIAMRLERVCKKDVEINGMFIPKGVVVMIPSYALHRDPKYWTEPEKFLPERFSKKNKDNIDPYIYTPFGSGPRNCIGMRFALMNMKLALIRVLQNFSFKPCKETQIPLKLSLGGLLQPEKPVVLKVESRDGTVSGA

With Cc1c(-c2ccc(C(N)=O)c3[nH]c4cc(C(C)(C)O)ccc4c23)cccc1-n1cnc2ccccc2c1=O the Cmax [1] was 4.8 µM, the IC50 [2] was 100 nM and the Papp A→B [3] was < 1.5 ×10⁻⁶ cm/s. For the same molecule, the bioavailability [4] was 100%, the half-life [5] was 240 min and the Activity [6] was “Dose-dependent effect”. It also gave a clearance [7] of 3.7 mL/min/kg, a Time [8] of 20 h and a solubility [9] of 60 µg/mL (≈ 119 µM). For the same molecule, the Vd [10] was 1.7 L/kg, the bioavailability [11] was 100% and the AUC(0-t) at 24 h [12] was 80 µM·h. The IC50 [13] was > 40 µM, the Activity [14] was “Active” and the solubility [15] was < 1 µg/mL. For the same molecule, the half-life [16] was 636 min, the IC50 [17] was 96 nM and the bioavailability [18] was 84%. For the same molecule, the Time [19] was 12 h, the Activity [20] was “Dose-dependent effect” and the Vd [21] was 1.6 L/kg. The fraction unbound [22] was 0.01, the Papp B→A [23] was 12.2 ×10⁻⁶ cm/s and the AUC [24] was 30.8 µM·h. The Activity [25] was “Dose-dependent effect”, the Activity [26] was 40% and the Activity [27] was “Active”. The half-life [28] was 624 min, the Activity [29] was “Dose-dependent effect” and the half-life [30] was 306 min. The Tmax [31] was 3 h, the Activity [32] was “Active” and the IC50 [33] was 150 nM. For the same molecule, the clearance [34] was 6.4 mL/min/kg, the Cmax [35] was 1200 nM and the Vd [36] was 2.6 L/kg. The Cmax [37] was 8.96 µM, the IC50 [38] was > 40 µM and the IC50 [39] was 24 nM.
